The values below come from ChEMBL document CHEMBL1148968 (J Nat Prod, 2004).

Data set [1] deals with T1, Hypoxia inducible factors; HIF-1-alpha, HIF-2-alpha (Homo sapiens, UniProt Q16665+Q99814). Nature of the data set: Inhibition of hypoxia-induced HIF1 activation in human T47D cells carrying […] reporter gene measured by luciferase activity. The data set is classed as cell-based. An outline of the steps:
(§1)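 T47D cells were transiently transfected with the pTK-HRE3-luc reporter (erythropoietin HRE). They were pretreated with compound for 30 min, then held 16 h at 1% O2/5% CO2/94% N2. Luciferase activity was reported as % inhibition versus the induced control. One representative experiment, run in quadruplicate, mean ± SE.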
(A reporter such as luciferase makes a cellular process visible.)

The test system of data set [2] is SK-BR-3. Nature of the data set: Inhibition of human SK-BR-3 cell proliferation/viability at 100 uM after 48 hrs by MTT assay. The data set is classed as functional. Particulars: SK-BR-3, 48 h. The method in brief: (§2)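 Cells grown in DMEM/F12 with 10% FBS and antibiotics, seeded at 3×10^4/well, incubated 24 h at 37 °C. Compound diluted in serum-free medium, tested at 10^-9 to 10^-4 M for 48 h under normoxia. MTT added to 0.25 mg/mL final for 4 h at 37 °C, then lysed in 0.04 N HCl/isopropanol, A570 read.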

The species entered for data set [3] is Mus musculus. Nature of the data set: Inhibition of C57B1/6 mouse liver mitochondrial activity in presence of succinate. Format: functional.
For data set [4], the system named is T47D. Nature of the data set: Blockade of HIF1alpha protein expression in hypoxia-induced human T47D cells at 1 uM under 30 mins in normoxic condition followed by 4 hrs in hypoxic condition. The data set is classed as functional, cell-based. An outline of the steps:
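T47D nuclear HIF-1α (and HIF-1β) measured by Western blot of nuclear extracts. Exponentially grown cells were pretreated 30 min under normoxia (95% air), then held 4 h at 1% O2.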

Data set [5] addresses T1, Hypoxia inducible factors; HIF-1-alpha, HIF-2-alpha. Nature of the data set: Inhibition of hypoxia-induced HIF1 activation in human T47D cells carrying […] reporter gene measured by luciferase activity at 1.78 uM. The data set is classed as cell-based. An outline of the steps:
as §1

Data set [6] deals with MDA-MB-231. Nature of the data set: Inhibition of human MDA-MB-231 cell proliferation/viability up to 100 uM after 48 hrs by MTT assay. The data set is classed as functional. An outline of the steps: as §2
(Formazan colour is commonly taken as a measure of viable cells.)

For data set [7], the system named is T47D. Nature of the data set: Inhibition of human T47D cell proliferation/viability up to 100 uM after 48 hrs by MTT assay. Format: functional. An outline of the steps: as §2
A short description of data set [8]: Inhibition of african green monkey Vero cell proliferation/viability up to 100 uM after 48 hrs by MTT assay. The data set is classed as cell-based. To be noted: chlorocebus sabaeus, Vero cells. An outline of the steps: as §2
A short description of data set [9]: Inhibition of electron transport pathway in C57B1/6 mouse liver mitochondria. The data set is classed as functional.
The subject of data set [10] is T47D. Nature of the data set: Inhibition of hypoxia-induced secreted VEGF protein level in human T47D cells at 3 uM by ELISA. The data set is classed as functional. The method in brief:
(§3)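 T47D cells seeded at 3.56×10^5/well in DMEM/F12 with 10% FBS and grown 24 h. Half the medium was replaced with serum-free medium containing compound. After a 30 min pretreatment, cells were held 16 h at 1% O2. VEGF in conditioned medium was measured by human VEGF ELISA and normalized to viable cell count (hemocytometer). Triplicate, mean ± SE, ANOVA/Fisher's PLSD.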
For orientation: An ELISA detects its analyte on a solid surface through an enzyme-linked reagent.

In data set [11] the test system is MCF7. Nature of the data set: Inhibition of human MCF7 cell proliferation/viability up to 100 uM after 48 hrs by MTT assay. The data set is classed as functional. The method in brief: as §2
In data set [12] the test system is T47D. Nature of the data set: Reduction of human T47D cell colony formation under hypoxic condition at 1 uM by clonogenic survival assay. The data set is classed as functional. An outline of the steps:
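T47D cells seeded at 400 cells per 100 mm dish and allowed to adhere 4 h. Half the medium was replaced with serum-free medium containing compound. After a 30 min pretreatment, cells were held 24 h at 1% O2 (normoxic comparison run in parallel). Medium was then refreshed and cells grown 2–3 weeks under normoxia. Colonies were methanol-fixed and stained with crystal violet, and those over 50 cells counted.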

Data set [13] has as its system T47D. Nature of the data set: Inhibition of hypoxia-induced secreted VEGF protein level in human T47D cells at 1 uM by ELISA. Format: functional. An outline of the steps:
as §3

The source made the active and inactive calls. The rule behind the calls is not given here.

The term EC50 denotes the concentration needed to bring the measured effect to its halfway point. By IC50 is commonly meant the concentration that inhibits the measured activity by half. Broadly, the inhibition is the relative decrease from the control value, in per cent.

Turning to `CC1=C[C@@H](O)C(C(C)CC[C@@H]2[C@@H](C)[C@]3(C)CC[C@@]2(C)O3)CC1` (some centres undefined) [LAURENDITERPENOL], the EC50 in [1] was found to be 0.4 µM. For the same compound, the figures for the IC50 in data set [1] and in data set [9] were 0.4 µM and 0.8 µM, respectively. Further, in data set [2], at 100 µM the inhibition was 63%. In addition, the outcome in [3] was inactive. The outcome in data set [4] was Active. Also, the inhibition in data set [5] came out at 88%. The “inhibition (INH)” value in data set [6], in data set [7] and in data set [11] was below 50% in each case. The same compound returned an inhibition at 48 h in data set [8] below 50%. Moreover, at 3 µM the inhibition in data set [10] was 80%. Moreover, the inhibition at 1 µM in [12] amounted to 50%; in data set [13] it was 55%.
